Only some compounds are listed: those with a hit (about 2.7% of all), similar ones and a draw of the others.
FLuc inh counter = inhibits firefly luciferase, flagging false hits in luciferase inhibition screens; P08659; inhibition, % at 10 µM; ATPLite firefly luciferase biochemical luminescence, 10 min; AID 1006; hit rate 1.5% among 200,000;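 active = inhibition above about 50% when tested at 10 µM, limit read from the data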
ABCG2 inh = inhibitors of human ABCG2 transporter, ABCB1 counter-screen; IgMXP3 cells, JC-1 efflux, flow cytometry; inhibition, % at 6.6 µM; hit rate 0.1% among 190,000; AID 1325;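 active = inhibition above 80%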;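 note: 0% = DMSO and 100% = nicardipine control wells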
Target sequence (Q9UNQ0 whole entry, looked up): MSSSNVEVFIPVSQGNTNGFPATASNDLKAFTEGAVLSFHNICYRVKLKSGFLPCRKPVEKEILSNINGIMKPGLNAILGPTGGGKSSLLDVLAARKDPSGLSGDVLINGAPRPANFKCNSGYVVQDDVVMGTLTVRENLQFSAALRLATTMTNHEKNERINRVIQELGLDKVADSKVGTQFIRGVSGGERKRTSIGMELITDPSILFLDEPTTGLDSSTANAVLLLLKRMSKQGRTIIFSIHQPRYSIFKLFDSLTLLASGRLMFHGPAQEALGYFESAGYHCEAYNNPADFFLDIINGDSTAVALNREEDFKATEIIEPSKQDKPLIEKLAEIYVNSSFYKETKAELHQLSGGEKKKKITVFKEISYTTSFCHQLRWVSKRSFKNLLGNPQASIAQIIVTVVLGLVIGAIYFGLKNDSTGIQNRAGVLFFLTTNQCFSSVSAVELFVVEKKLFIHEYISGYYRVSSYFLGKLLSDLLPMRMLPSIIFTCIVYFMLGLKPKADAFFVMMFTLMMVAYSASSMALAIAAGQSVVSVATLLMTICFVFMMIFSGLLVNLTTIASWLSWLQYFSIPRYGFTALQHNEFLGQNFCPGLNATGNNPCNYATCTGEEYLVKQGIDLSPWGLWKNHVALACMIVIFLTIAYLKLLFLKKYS
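test system = two drug-resistant human cell lines, ABCG2 and ABCB1 | amount = 3 million cells/mL final, two lines in 1:1 ratio | reagent = JC-1 transporter substrate | doses = one concentration, 6.6 µM final | incubation = 10 min at 25 °C | signal = flow cytometric JC-1 green MFI at 530 nm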
FLuc act counter = affects firefly luciferase, flagging false hits in luciferase stimulation screens; P08659; ATPlite luciferase biochemical, luminescence, 10 min; 0 = ATP-free wells, 1 = DMSO control; activation factor at 10 µM; 200,000 tested, under 10 active;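 active = luciferase activation factor, scaled between plate controls, of at least 2 with compound at 10 µM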
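test system = cell-free luciferase reagent | medium = PBS as buffer for the ATP substrate | dosing = test compounds dosed from 2 mM stocks in 100% DMSO | incubation = 10 min at ambient temperature | detection = luminescence measurement of luciferase light output | benchmarks = low control with PBS replacing ATP, high control enzyme plus ATP without compound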
Measles CPE = protection of cells from measles virus; Measles virus-infected cells, CPE protection, absorbance; protection (pct of control), % at 4 µM; hit rate 1.5% among 140,000; AID 841; in the data active = protection mostly above about 24%, no sharp cut-off; inactive = mostly below about 26%
DTT redox prof = compounds producing H2O2 with reducing agent – biochemical, NIH compound library profiling, artefact control for MLSCN library redox annotation, primary screen | hit rate 0.03% among 200,000 | activation, % at 10 µM | AID 878 | DTT-dependent redox cycling H2O2, phenol red/HRP absorbance; 100% = 100 µM peroxide control, 0% = buffer;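 active = activation of at least 50% relative to the plate's high and low controls in the primary single-dose screen; inactive = activation below 50%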;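 note: compound incubated with DTT at 0.8 mM final as the reducing agent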
ABCB1 inh = blocks JC-1 efflux by human ABCB1 transporter. CCRF-Adr cells, flow cytometry. AID 1326. P08183. inhibition, % at 6.6 µM. hit rate 0.067% among 190,000; in the data active = inhibition above about 40%;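 note: 0% = vehicle and 100% = reference inhibitor; higher value means more JC-1 retained so stronger ABCB1 efflux block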
* hit, by the source's call; . = not tested or not shown.

SMILES	FLuc inh counter	ABCG2 inh	FLuc act counter	Measles CPE	DTT redox prof	ABCB1 inh
CCC1(C)CC(c2csc(N)n2)CCO1 (configuration not stated)	-5	1	1.1	65*	0	0
O=C(c1cccc(OCc2ccccc2)c1)N1CCOCC1	0	1	1	.	3	0
O=c1[nH]c2ccccc2cc1-c1nnn(-c2ccc(F)cc2)n1	65*	2	0.4	.	1	1
O=C1CC(c2ccc(Cl)cc2)n2nc(N3C(=O)CCC3=O)nc2N1 (configuration not stated)	2	0	1	5	1	0
Cc1ccc2nc(-c3cccc(N)c3)[nH]c2c1	88*	-4	0.1	8	1	0
COc1cc2c(cc1OC)C(C)N(C(=S)NC(=O)c1ccccc1)CC2 (configuration not stated)	-4	0	1	.	0	0
CCc1ccc(C2CC(=O)N3CN(c4ccccc4)CSC3=C2C#N)cc1 (configuration not stated)	1	-1	1	2	-3	0
O=C(NN=C1C2CC3CC(C2)CC1C3)c1ccncc1	-3	4	1	4	-3	0
N/C(=N\OC(=O)c1ccccc1)c1cccnc1	92*	7	0.1	.	0	1
C/C(=N\NC(=O)c1ccc(NS(=O)(=O)c2cccs2)cc1)c1cccs1	-7	3	1.1	.	-3	0
Nc1nc(Nc2ccccc2)nc2ccccc12	88*	2	0.1	1	1	0
COc1ccc(C(=O)CSc2ncn[nH]2)cc1OC	-3	2	1	48*	1	0
N/C(=N\OC(=O)c1cccs1)c1cccc(Br)c1	87*	33	0.1	.	0	0
Clc1cccc(CSc2nc3ccncc3[nH]2)c1	75*	1	0.2	3	-2	0
Cc1ccc(C(=O)c2c[nH]c(C(=O)NCc3cccnc3)c2)cc1	3	19	1	28*	-7	0
Cc1ccccc1C(=O)N1CCN(c2ccc([N+](=O)[O-])c(N3CCOCC3)c2)CC1	-2	4	1	6	1	1
Cc1cc(-c2ccc(N3CCOCC3)cc2)nc2ccccc12	71*	47	0.3	26	0	1
CC(C)NC(=O)NC(=O)COC(=O)c1cccc(S(=O)(=O)N2CCCCC2)c1	-4	2	1	6	0	1
Cc1sc(NC(=O)c2cccs2)nc1-c1ccccc1	5	33	0.9	36	0	0
C=CCSc1nnc(NC(=O)c2nc(SCC)ncc2Cl)s1	-4	31	1	11	0	2
c1ccc(-c2nc(-c3ccccn3)no2)cc1	90*	0	0.1	9	-2	0
COc1cc(OC)c(C(=O)NCC(c2cccs2)N(C)C)cc1OC (configuration not stated)	-4	4	1	.	0	1
c1ccc(-c2ccc(-c3cn4c(n3)CCC4)cc2)cc1	65*	5	0.3	5	0	1
COc1ccc(/C=N/Nc2snc(SC)c2C#N)cc1OC	4	4	1	44*	2	0
COc1cccc2sc(Nc3nnc(-c4ccc(F)cc4)o3)nc12	28	-5	0.7	5	-1	-3
SMILES	FLuc inh counter	ABCG2 inh	FLuc act counter	Measles CPE	DTT redox prof	ABCB1 inh
Cn1c(N=Nc2ccccc2)nc2ccccc21	95*	42	0	20	0	1
CCNc1nc(NCC)nc(-n2nc(C)cc2C)n1	-8	3	1.1	6	-1	1
CCOC(=O)Cc1csc(NC(=O)c2ccc(S(=O)(=O)N3CCCCC3)cc2)n1	-7	7	1.1	39*	1	1
Cc1cc(C(=O)CSc2nncs2)c(C)n1Cc1ccco1	74*	2	0.3	.	-2	0
O=C(N/N=C/c1c(O)ccc2ccccc12)c1[nH]ncc1Br	7	-2	0.9	8	-1	-1
CCOc1ccc(/C=N/Nc2ccc(C(F)(F)F)cc2[N+](=O)[O-])cc1O	1	17	1	32*	2	0
CCCOc1ccc(C(C(=O)OCCN(CC)CC)c2ccccc2)cc1 (configuration not stated)	-4	1	1	14	0	1
O=C(Nc1nnc(CCN2CCCCC2)s1)c1ccccc1Cl	-1	0	1	.	-1	0
O=C(COc1ccccc1)NCC1CCCO1 (configuration not stated)	-8	-2	1.1	4	3	1
COc1cc(C2C3=C(CCCC3=O)Nc3[nH]n(-c4ccccc4)c(=O)c32)ccc1OC(C)=O (configuration not stated)	-1	2	1	.	-1	0
COc1ccc(C(=O)NNC(=S)Nc2ccccc2)cc1	57*	4	0.4	.	-2	0
Cc1cccc(CCNC(=O)CCc2nnc(CCc3ccccc3)o2)n1	-4	0	1	.	-1	0
O=C1CCCC(=O)N1c1ccc(NCCOCCO)c([N+](=O)[O-])c1	-3	5	1	.	-1	1
O=C(Cc1cn2ccsc2n1)Nc1nc2c(s1)CCCC2	2	4	1	1	0	1
COc1ccccc1Nc1nc2nonc2nc1N1CCC(C)CC1	2	17	1	78*	0	1
COc1ccc(N/C(=C(/C(Cl)=C(Cl)Cl)[N+](=O)[O-])n2nnc3ccccc32)cc1OC	1	0	1	52*	0	0
S=C(Nc1ccc(Br)cc1Cl)NN1CCOCC1	-3	2	1	.	0	0
O=C(CN1CC(c2ccccc2)CC1=O)N/N=C/c1cc(Br)ccc1O (configuration not stated)	-4	2	1	5	0	0
CCOc1ccc(C(=O)NN2C(=O)C3C4C=CC(O4)C3C2=O)cc1 (configuration not stated)	-2	3	1	6	0	1
CCN(CC)c1ncnc2c1ncn2Cc1c(Cl)cccc1Cl	-8	3	1.1	3	0	1
O=C(Nc1nc2ccccc2[nH]1)c1ccccc1F	96*	35	0	5	0	0
Cc1ccc(C(=O)NCC(=O)OCC(=O)c2cc(C)n(Cc3ccco3)c2C)cc1	9	4	0.9	4	0	1
c1ccc(-c2ccc(-c3nc(-c4ccccn4)no3)cc2)cc1	94*	1	0.1	2	0	1
CC(C)Oc1ccc(C(CC(=O)NCc2ccco2)c2ccccc2)cc1 (configuration not stated)	-3	2	1	24*	0	0
COc1ccc(NC(=O)CSc2nnc(Cn3cnc4ccccc43)o2)cc1	-9	3	1.1	.	0	0
CN1CCN(c2ccc(Cl)cc2NC(=O)/C=C/c2ccc(F)cc2)CC1	-8	9	1.1	.	-2	4
Cc1[nH]nc2c1-c1nc3ccccc3nc1C(C)(C)C2	1	9	1	2	-1	1
CS(=O)(=O)Nc1cccc(C(=O)CC2(O)C(=O)Nc3ccc(Br)cc32)c1 (configuration not stated)	0	5	1	34*	0	0
Cc1cccc(OCCC(=O)Nc2ccc(F)c(Cl)c2)c1	-3	5	1	4	0	0
